NSD2 HMT inh – NSD2 (human) methyltransferase inhibition. O96028. NSD2 peptide methylation, AlphaScreen, 120 min. inhibition, % at 12.5 µM. 0.54% of 310,000 active. AID 743445; in the data active means inhibition above about 50%
UCH37 inh – human UCH37 deubiquitinating enzyme inhibition; AID 588478; 0.33% of 330,000 active; inhibition, % (no concentration beside the values); purified proteasome/UCH37, Ub-AMC cleavage fluorescence;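 active means mean inhibition over replicate wells above about 20%, limit read from the data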;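 further: 0% = compound-free wells with enzyme and 100% = wells lacking proteasome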
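Assay system: Proteasome-bound UCH37. Buffer or medium: pH 7.4 Tris-HCl (50 mM) with ovalbumin, ATP-MgCl2, DTT. Incubation: 30 min preincubation with enzyme, 25 min cleavage at room temperature. Measured by: fluorescence, ex 355 nm, em 460 nm. Read-out basis: percent inhibition. Control set: wells without proteasome as full block, compound-free enzyme plus substrate as uninhibited.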
LEDGF integ inh – blocks HIV-1 LEDGF/p75-dependent DNA integration; AID 743269; TR-FRET IN-LEDGF/p75 DNA integration, Eu/Cy5; 0.64% of 370,000 active; inhibition, % at 3.7 µM;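 active means inhibition above the screen-wide mean plus 3 SD, cut at about 13% in these data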;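 further: signal is the Cy5 over europium emission ratio at 671 and 618 nm; 0% = plate median of compound wells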
CASP6 VEID inh – caspase-6 (human) enzyme inhibition. P55212. purified caspase-6, Z-VEID-R110 cleavage fluorescence. inhibition, % at 12.5 µM. 0.53% of 350,000 active. AID 686996;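 active means mean inhibition across replicates at least about 35%, with every replicate also reaching that limit, limit read from the data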;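 further: 0% = median of neutral control wells and 100% = no fluorescence left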
Target sequence (P55212 24-179 limits assumed): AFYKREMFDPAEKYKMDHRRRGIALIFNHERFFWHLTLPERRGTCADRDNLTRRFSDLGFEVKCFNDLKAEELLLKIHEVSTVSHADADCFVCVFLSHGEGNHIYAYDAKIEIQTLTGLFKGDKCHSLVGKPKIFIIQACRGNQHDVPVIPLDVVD
Target sequence (P55212 194-293 limits assumed): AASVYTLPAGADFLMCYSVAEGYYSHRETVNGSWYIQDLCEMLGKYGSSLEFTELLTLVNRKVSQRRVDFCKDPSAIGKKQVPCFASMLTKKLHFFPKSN
TDP2 inh – blocks human TDP2 phosphodiesterase activity; recombinant TDP2, T5PNP hydrolysis, p-nitrophenol absorbance 415 nm; inhibition, % at 12.8 µM; 0.34% of 370,000 active;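 active means inhibition above the mean of all tested compounds plus 3 SD, set per campaign, cut at about 25% in these data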;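 further: 0% = DMSO with enzyme and 100% = buffer with substrate but no TDP2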
Target sequence (O95551 whole entry, looked up): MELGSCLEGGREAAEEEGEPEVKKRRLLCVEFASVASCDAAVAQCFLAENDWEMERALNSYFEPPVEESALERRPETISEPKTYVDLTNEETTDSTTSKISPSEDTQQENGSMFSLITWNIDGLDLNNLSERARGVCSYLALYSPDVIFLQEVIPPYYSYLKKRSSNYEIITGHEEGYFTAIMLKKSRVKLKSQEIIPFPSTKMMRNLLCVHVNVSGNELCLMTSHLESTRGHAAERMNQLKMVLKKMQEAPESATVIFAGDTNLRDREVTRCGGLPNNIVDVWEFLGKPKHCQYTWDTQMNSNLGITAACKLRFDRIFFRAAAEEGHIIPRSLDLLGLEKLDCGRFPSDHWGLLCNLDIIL
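test system = human TDP2 enzyme | input = TDP2 enzyme at 120 nM final | medium = 50 mM Tris-HCl pH 7.5 with Mg2+, KCl, DTT, BSA | also added = T5PNP substrate, 5 mM | times = 2 h at 37 °C | technique = epi absorbance | benchmarks = high control without enzyme, low control DMSO plus TDP2 | replication = each compound tested once, singlicate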
Alpha artifact – interferes with AlphaScreen signal, flagging NSD2 false positives; shares compounds with NSD2 HMT inh; AlphaScreen artifact counterscreen, preloaded methylated H4 peptide; AC35, µM (series often up to 10 µM), inactives show at the highest dose activity change, negative = signal loss; 9.4% of 1,500 active; call rule not given here
Numbers without * were called inactive. The list is not random: actives were taken first. Their share in the collection is about 1.3%.

Screening CSc1nc(N)nc(N(C)C)n1 returned NSD2 HMT inh 60.7*, UCH37 inh 1.4, LEDGF integ inh 1.7, CASP6 VEID inh -0.9, TDP2 inh 3.4 and Alpha artifact 0.9%.
Cc1cccc(C)c1OC1(c2ccccc2)OC(=O)c2ccccc21 (configuration not stated) was read as NSD2 HMT inh -1.1, UCH37 inh 6.2, LEDGF integ inh 0.4 and TDP2 inh 1.4.
For Cc1cc(C)n(-c2ncccc2[N+](=O)[O-])n1 the results were NSD2 HMT inh 51.6*, UCH37 inh 1.5, LEDGF integ inh 1.9, CASP6 VEID inh -1.5, TDP2 inh 6.5 and Alpha artifact -6.9%.
Screening Cc1cccc(C)c1NC(=S)N(CCCN1CCN(C)CC1)Cc1cccs1 returned NSD2 HMT inh 74.7*, UCH37 inh 0.5, LEDGF integ inh 2.7, TDP2 inh -6.2 and Alpha artifact -6.9%.
`COC(=O)c1ccccc1NC1=C/C(=N\S(=O)(=O)c2ccc(C(=O)O)cc2)c2ccccc2C1=O` gave NSD2 HMT inh 151.2*, UCH37 inh 89.6* and Alpha artifact 8.09µM*.
For COc1ccc(COc2ncnc3ccc(Br)cc23)cc1F the results were NSD2 HMT inh 122.2*, UCH37 inh -0.1, LEDGF integ inh 3.5, CASP6 VEID inh -2.1, TDP2 inh 7.0 and Alpha artifact -3.1%.
For COc1cc(/C=C/c2cccc[n+]2C)ccc1OCC(=O)Nc1ccccc1C the results were NSD2 HMT inh 130.8*, UCH37 inh -1.8, LEDGF integ inh 0.7, CASP6 VEID inh -15.9, TDP2 inh 1.9 and Alpha artifact -2.9%.
Screening Nc1cc(=O)[nH]c(SCC(=O)Nc2ccc(Cl)c(Cl)c2)n1 returned NSD2 HMT inh 115.5*, UCH37 inh 6.8, LEDGF integ inh -0.8, TDP2 inh 4.8 and Alpha artifact -0.4%.
Screening COc1cc(C(=O)c2ccccc2)c([N+](=O)[O-])cc1OC returned NSD2 HMT inh 1.9, UCH37 inh 6.3, LEDGF integ inh 0.6, CASP6 VEID inh 0.5 and TDP2 inh 0.5.
COc1ccc(-c2c3c(nc4sc(C(=O)Nc5cc(C)on5)c(N)c24)CCC3)cc1 was read as NSD2 HMT inh 51.6*, UCH37 inh -88.9, LEDGF integ inh 3.0, TDP2 inh 11.7 and Alpha artifact 5.1%.
For O=C(COC(=O)c1ccc([N+](=O)[O-])s1)Nc1ncc(C(F)(F)F)cc1Cl the results were NSD2 HMT inh 75.3*, UCH37 inh 16.3, LEDGF integ inh 5.4, TDP2 inh 19.4 and Alpha artifact 0.3%.
For C=CC[n+]1c(-c2ccc(Cl)cc2Cl)csc1Nc1c(C)n(C)n(-c2ccccc2)c1=O the results were NSD2 HMT inh 50.7*, UCH37 inh 3.5, LEDGF integ inh 1.7, CASP6 VEID inh 14.8, TDP2 inh -6.0 and Alpha artifact -14.4%.
`COc1ccc(-c2ncncc2-c2ccccc2)c(O)c1` gave NSD2 HMT inh 67.7*, UCH37 inh 0.9, LEDGF integ inh -1.6, CASP6 VEID inh 5.6, TDP2 inh -4.6 and Alpha artifact -2.3%.
Screening O=[N+]([O-])c1ccc2[nH]c3c(c2c1)CCCC3 returned NSD2 HMT inh -1.8, UCH37 inh 5.2, LEDGF integ inh -2.6, CASP6 VEID inh 2.4 and TDP2 inh -10.6.
For COC(=O)/C(=C/Nc1ccccc1)[N+](=O)[O-] the results were NSD2 HMT inh -1.8, UCH37 inh 8.1, LEDGF integ inh -2.0 and TDP2 inh 4.0.
`CC(=O)NC1=NN(C(C)=O)C(C)(c2cccc([N+](=O)[O-])c2)S1` (configuration not stated) gave NSD2 HMT inh 98.9*, UCH37 inh 1.4, LEDGF integ inh -3.9, CASP6 VEID inh -1.5, TDP2 inh 1.4 and Alpha artifact 1.8%.
`CC(C)(C)c1nnc2sc(SCC(=O)NCc3ccco3)nn2c1=O` gave NSD2 HMT inh 2.6, UCH37 inh 0.6, LEDGF integ inh 2.0, CASP6 VEID inh 5.7 and TDP2 inh -9.3.
`CN(CCc1ccccc1)C1CCCN(S(=O)(=O)N(C)C)C1` (configuration not stated) gave NSD2 HMT inh 53.2*, UCH37 inh 1.0, LEDGF integ inh -7.9, CASP6 VEID inh 3.6, TDP2 inh 1.0 and Alpha artifact -0.5%.
For OCCN1CCN(CC#CCC(c2ccccc2)c2ccccc2)CC1 the results were NSD2 HMT inh -0.3, UCH37 inh 6.8, LEDGF integ inh 2.7, CASP6 VEID inh 16.3 and TDP2 inh -10.8.
For O=C1c2cccnc2-c2ncccc21 the results were NSD2 HMT inh -3.8, UCH37 inh 2.0, LEDGF integ inh 1.1 and TDP2 inh -8.6.
Screening CCNC(=S)N(CCCN(CC)CC)Cc1cc2cc3c(cc2[nH]c1=O)OCO3 returned NSD2 HMT inh 84.1*, UCH37 inh -186.4, LEDGF integ inh -8.7, CASP6 VEID inh -1.0, TDP2 inh -3.6 and Alpha artifact -6.8%.
Screening COC(=O)c1ccccc1Nc1ccccc1 returned NSD2 HMT inh 1.0, UCH37 inh 2.0, LEDGF integ inh -1.3 and TDP2 inh -0.4.
Screening CN=c1sc(C(=O)Nc2ccccc2)c(C)n1C returned NSD2 HMT inh -2.1, UCH37 inh 5.2, LEDGF integ inh 0.3, CASP6 VEID inh -5.4 and TDP2 inh 2.8.
Screening CS(=O)(=O)N(CC(=O)N1CCOCC1)c1cccc(F)c1 returned NSD2 HMT inh 0.6, UCH37 inh 3.5, LEDGF integ inh -2.2, CASP6 VEID inh 0.2 and TDP2 inh 14.9.
NC(=S)NN=Cc1ccccc1O was read as UCH37 inh -48.9.
COc1ccc(C(=O)OCC(=O)Nc2c(C)n(C)n(-c3ccccc3)c2=O)cc1 was read as NSD2 HMT inh 51.3*, UCH37 inh 4.5, LEDGF integ inh -0.4, CASP6 VEID inh -3.0, TDP2 inh -20.2 and Alpha artifact -1.8%.
Screening Cc1ccc(/C=C2/SC(=O)NC2=S)o1 returned NSD2 HMT inh 176.8*, UCH37 inh 16.5 and Alpha artifact -13.3%.
For COc1ccc(C=NOC/C(O)=C(\C#N)c2nc3ccccc3[nH]2)cc1OC the results were UCH37 inh 2.5.
For O=C(CCN1C(=O)/C(=C\c2ccco2)SC1=S)Nc1ccc(C(=O)O)c(O)c1 the results were NSD2 HMT inh 111.1*, UCH37 inh 11.1, LEDGF integ inh 69.9*, CASP6 VEID inh 73.0*, TDP2 inh 1.6 and Alpha artifact -16.6%.
CCc1nnc(NC(=O)c2ccc(COc3ccccc3)o2)s1 was read as NSD2 HMT inh 95.7*, UCH37 inh 2.4, LEDGF integ inh 4.2, TDP2 inh -3.8 and Alpha artifact 0.6%.
Screening COc1ccc(C=NNC(=O)C2CCN(c3ncc(C(F)(F)F)cc3Cl)CC2)cc1 returned UCH37 inh 5.8.
`Cc1cccc(-n2c(C)cc(C=NNC(=O)c3cccs3)c2C)c1` gave UCH37 inh -5.5.

Assay outcomes as filed in PubChem.
